# From ChEMBL document CHEMBL5678813, “Optimization of a novel series of N-phenylindoline-5-sulfonamide-based acyl CoA:monoacylglycerol acyltransferase-2 inhibitors: Mitigation of CYP3A4 time-dependent inhibition and phototoxic liabilities” (Bioorg Med Chem, 2015)
# pIC50: −log10 of the molar value.
# Legend:
# [1] = target: T1, Sterol O-acyltransferase 1 (Homo sapiens, UniProt P35610); experiment: Inhibition of N-terminal FLAG-tagged full-length human ACAT1 expressed in recombinant baculovirus infected Sf21 cells using [1-14C]-oleoyl-CoA and cholesterol as substrate incubated for 40 mins by TLC analysis
# T1 sequence (P35610 whole entry): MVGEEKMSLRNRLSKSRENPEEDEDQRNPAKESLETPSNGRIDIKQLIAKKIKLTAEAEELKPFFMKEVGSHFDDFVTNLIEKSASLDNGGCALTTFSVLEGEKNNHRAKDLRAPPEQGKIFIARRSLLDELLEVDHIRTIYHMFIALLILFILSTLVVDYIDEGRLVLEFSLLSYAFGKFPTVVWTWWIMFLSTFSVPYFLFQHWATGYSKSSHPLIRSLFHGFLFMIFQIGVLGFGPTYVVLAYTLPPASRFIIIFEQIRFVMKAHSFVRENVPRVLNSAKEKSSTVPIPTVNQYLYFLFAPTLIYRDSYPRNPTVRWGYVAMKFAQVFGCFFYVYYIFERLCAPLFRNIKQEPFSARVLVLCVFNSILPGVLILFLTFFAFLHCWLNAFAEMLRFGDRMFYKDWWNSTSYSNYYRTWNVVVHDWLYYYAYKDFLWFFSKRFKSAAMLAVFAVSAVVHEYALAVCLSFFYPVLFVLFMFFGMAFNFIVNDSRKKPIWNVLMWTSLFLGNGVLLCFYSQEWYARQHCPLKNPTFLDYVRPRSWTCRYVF
# Outline: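 Sf-21 insect cell membranes from baculovirus infection, prepared in pH 7.4 phosphate/sucrose/KCl buffer. Enzyme at 30 µg/mL reacted with 5 µM [1-14C]-oleoyl-CoA and 100 µM cholesterol for 40 min at 32 °C. Lipids extracted by modified Bligh & Dyer, separated on silica TLC (hexane/ethyl ether/acetic acid), and radioactivity imaged.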
# [2] = Oral bioavailability in mouse at 1 mg/kg administered as cassette dose by LC/MS/MS analysis; assay type: ADME, organism-based; details: in vivo
# Outline: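 Non-fasted mice dosed by cassette, iv 0.1 mg/kg or po 1 mg/kg suspended in 0.5% methylcellulose aqueous solution; plasma obtained from blood by centrifugation, deproteinized with acetonitrile, and compound concentrations measured by LC/MS/MS.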
# [3] = (§1) In vivo inhibition of MGAT2 in olive oil-induced C57BL/6J mouse model of hypertriglyceridemia assessed as reduction in plasma chylomicron triglyceride level at 3 mg/kg, po preadministered with compound for 6 hrs followed by Pluronic F127 addition for 30 mins and further treated with olive oil for 4 hrs by automatic analyzer relative to control; assay type: functional; details: time 10.5 hrs
# Outline: (§2)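 Male C57BL/6J mice (20–25 g) fasted overnight and dosed orally at 0.3, 1 or 3 mg/kg. Olive oil (8 mL/kg po) or water given 6 h later, with Pluronic F127 500 mg/kg i.p. 30 min before oil. Tail-vein plasma taken at 0, 2 and 4 h and TG measured by automatic analyzer. CM/TG = oil-group TG minus water-group TG; AUC over 4 h; n = 5, mean ± SD; Williams' test vs vehicle.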
# [4] = target: T2, Diacylglycerol O-acyltransferase 1 (Homo sapiens, UniProt O75907); experiment: Inhibition of N-terminal FLAG-tagged full-length human DGAT1 expressed in recombinant baculovirus infected Sf21 cells using [1-14C]-oleoyl-CoA and 1,2-dioleoyl-glycerol as substrate incubated for 40 mins by TLC analysis
# T2 sequence (O75907 whole entry): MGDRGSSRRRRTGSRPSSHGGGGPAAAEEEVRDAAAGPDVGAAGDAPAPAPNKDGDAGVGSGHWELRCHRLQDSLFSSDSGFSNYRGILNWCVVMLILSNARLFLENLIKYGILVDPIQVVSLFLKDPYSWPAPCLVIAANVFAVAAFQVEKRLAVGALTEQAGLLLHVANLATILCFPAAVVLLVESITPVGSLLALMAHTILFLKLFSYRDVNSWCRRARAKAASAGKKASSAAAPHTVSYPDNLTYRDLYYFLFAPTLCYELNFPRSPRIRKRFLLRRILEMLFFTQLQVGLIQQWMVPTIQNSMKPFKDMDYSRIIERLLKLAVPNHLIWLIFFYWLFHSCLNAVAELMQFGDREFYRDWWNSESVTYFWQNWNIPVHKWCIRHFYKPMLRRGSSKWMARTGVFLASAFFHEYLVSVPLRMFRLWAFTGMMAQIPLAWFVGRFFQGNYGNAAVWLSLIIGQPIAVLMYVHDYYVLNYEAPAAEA
# Outline: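 Membranes from baculovirus-infected Sf-21 cells, each enzyme at 30 µg/mL, incubated with 5 µM [1-14C]-oleoyl-CoA and 40 µM 1,2-dioleoyl-glycerol for 40 min at 32 °C. Lipids extracted by modified Bligh & Dyer, resolved on silica TLC, and radioactivity incorporated into lipids quantified.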
# Mus musculus = experiment: as §1, with “level” for “level at 3 mg/kg, po”, “preadministered orally” for “preadministered”, “analyzer” for “analyzer relative to control”; assay type: functional; details: dose 0.3-3 mg/kg, route po, time 10.5 hrs; outline: as §2
# [5] = 1-Octanol/aqueous buffer partition coefficient, logD of the compound at pH 7.4 by HPLC analysis; assay type: physicochemical
# CYP2C8 = target: T3, CYP2C8 (Homo sapiens, UniProt P10632); experiment: Reversible inhibition of CYP2C8 in human liver microsomes using paclitaxel as substrate at 10 uM incubated for 10 mins by LC/MS/MS analysis relative to control; assay type: ADME, Microsome; details: probe paclitaxel
# T3 sequence (P10632 whole entry): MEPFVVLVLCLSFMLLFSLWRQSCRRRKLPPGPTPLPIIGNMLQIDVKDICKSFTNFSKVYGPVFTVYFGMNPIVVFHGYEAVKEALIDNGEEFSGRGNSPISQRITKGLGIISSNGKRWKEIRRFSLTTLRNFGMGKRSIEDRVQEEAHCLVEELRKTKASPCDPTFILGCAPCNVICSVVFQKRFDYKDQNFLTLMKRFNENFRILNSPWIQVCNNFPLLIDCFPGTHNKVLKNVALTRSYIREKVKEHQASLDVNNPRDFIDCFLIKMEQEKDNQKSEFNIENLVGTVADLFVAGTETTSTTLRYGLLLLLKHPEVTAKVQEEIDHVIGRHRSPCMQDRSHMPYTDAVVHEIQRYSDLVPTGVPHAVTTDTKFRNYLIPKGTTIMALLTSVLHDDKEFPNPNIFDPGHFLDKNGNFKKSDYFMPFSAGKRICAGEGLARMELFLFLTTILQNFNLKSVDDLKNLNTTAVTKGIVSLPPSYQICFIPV
# Outline: (§3)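 Human liver microsomes at 0.1 mg/mL incubated 10 min at 37 °C with isoform-specific substrate and 10 µM test compound. Pairs: 1A2 tacrine/1-hydroxytacrine; 2C8 paclitaxel/6α-hydroxypaclitaxel; 2C9 tolbutamide/4-hydroxytolbutamide; 2D6 dextromethorphan/dextrorphan; 3A4 midazolam/1'-hydroxymidazolam. Stopped with acetonitrile/water; metabolite measured by LC/MS/MS.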
# CYP2D6 = CYP2D6 (Homo sapiens, UniProt P10635); experiment: Reversible inhibition of CYP2D6 in human liver microsomes using dextromethorphan as substrate at 10 uM incubated for 10 mins by LC/MS/MS analysis relative to control; assay type: ADME, Microsome; details: probe dextromethorphan; outline: as §3
# Chain of CYP2D6 (P10635 whole entry): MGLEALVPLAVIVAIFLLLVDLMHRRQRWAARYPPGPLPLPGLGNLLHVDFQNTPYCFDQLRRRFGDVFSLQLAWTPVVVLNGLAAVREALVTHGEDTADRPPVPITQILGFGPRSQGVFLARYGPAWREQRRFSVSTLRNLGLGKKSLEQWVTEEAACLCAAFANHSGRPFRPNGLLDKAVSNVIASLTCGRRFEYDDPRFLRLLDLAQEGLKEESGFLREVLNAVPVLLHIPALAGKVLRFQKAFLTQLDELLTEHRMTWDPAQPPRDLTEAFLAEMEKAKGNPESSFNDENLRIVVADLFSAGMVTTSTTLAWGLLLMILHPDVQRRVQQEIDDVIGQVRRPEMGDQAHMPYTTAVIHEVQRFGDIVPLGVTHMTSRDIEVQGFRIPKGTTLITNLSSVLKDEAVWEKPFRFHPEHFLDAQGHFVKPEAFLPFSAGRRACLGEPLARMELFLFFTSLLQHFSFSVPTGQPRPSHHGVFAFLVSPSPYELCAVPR
smiles,measurement,setting,value
Cn1nc(C(F)(F)F)cc1-c1cnc(N2CCc3cc(S(=O)(=O)Nc4c(F)cc(Cl)cc4F)cc(N4CCCC4=O)c32)nc1 [TP-020],pIC50,[1],< 5.00
same,bioavailability,[2],50%
same,inhibition in vivo at 3 mg/kg,[3],100%
same,pIC50,[4],< 5.00
same,inhibition,Mus musculus,Dose-Dependent Effect
same,logD,[5],2.8
same,"inhibition at 10 min, 10 µM",CYP2C8,32%
same,"inhibition at 10 min, 10 µM",CYP2D6,< 10%
